Test results from ChEMBL document CHEMBL4052591, “Evaluation of Jatrophane Esters from Euphorbia spp. as Modulators of Candida albicans Multidrug Transporters” (2017).
In brackets after ≈: the same amount, converted by molar mass.

Experiments:
[1] = system: Candida albicans; experiment: Inhibition of Candida albicans MDR1 expressed in Saccharomyces cerevisiae AD assessed as ratio of MIC80 of fluconazole in combinantion with compound to MIC80 of fluconazole alone for Saccharomyces cerevisiae AD by checkerboard method
How it was run: (§1)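 CLSI checkerboard in YEPD: 10^4 cells per well, grown 48 h at 30 °C, OD read. Fluconazole 0.15−800 μM was crossed with inhibitor 0.15−800 μM. Run on control AD1-8u− and on strains overexpressing CaCdr1p or CaMdr1p. FIC of each agent = MIC in combination / MIC alone; FICI = sum of both FICs.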

[2] = system: Candida albicans; experiment: Inhibition of Candida albicans CDR1 expressed in Saccharomyces cerevisiae AD assessed as ratio of MIC80 of fluconazole in combinantion with compound to MIC80 of fluconazole alone for Saccharomyces cerevisiae AD by checkerboard method; how it was run: as §1
[3] = system: Candida albicans; experiment: Inhibition of Candida albicans CDR1 transporter expressed in Saccharomyces cerevisiae AD cells assessed as nile red accumulation at 70 uM after 30 mins by flow cytometric analysis relative to control; format: cell-based; design: Activity: scale not given: the % may be the effect or the level left
How it was run: (§2)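 S. cerevisiae AD strains overexpressing CaCdr1p (AD-CDR1) or CaMdr1p (AD-MDR1) were grown at 30 °C from OD600 0.1 to 0.25. They were resuspended as a 5% suspension in YEPD:water 1:2. Nile Red (7 μM final) was given ± inhibitor (70 μM) for 30 min at 30 °C. Accumulation was read by flow cytometry on 10 000 cells. Means ± SD, three independent experiments.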

[4] = system: Candida albicans; experiment: Inhibition of Candida albicans MDR1 expressed in Saccharomyces cerevisiae AD assessed as ratio of MIC80 of compound in combinantion with fluconazole to MIC80 of compound alone for Saccharomyces cerevisiae AD by checkerboard method; how it was run: as §1
[5] = system: Saccharomyces cerevisiae; experiment: Antifungal activity against Saccharomyces cerevisiae AD over-expressing Candida albicans MDR1 transporter after 48 hrs; format: functional
How it was run: (§3)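 S. cerevisiae AD1-8u− derivative overexpressing the transporter, grown in YEPD at 30 °C. Cells (10^4) incubated 48 h at 30 °C with a range of inhibitor concentrations […]; growth read as OD600. Growth without inhibitor taken as 100%; MIC80 is the concentration decreasing growth by 80%. Means ± SD of three independent experiments.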

[6] = system: Saccharomyces cerevisiae; experiment: Potentiation of fluconazole-induced antifungal activity against Saccharomyces cerevisiae AD1-8u(-) assessed as as ratio of MIC80 of fluconazole in combinantion with compound to MIC80 of fluconazole alone by checkerboard method; format: functional; how it was run: as §1
[7] = system: Saccharomyces cerevisiae; experiment: Resistance index, ratio of MIC80 for Saccharomyces cerevisiae AD over-expressing Candida albicans CDR1 to MIC80 for Saccharomyces cerevisiae AD1-8u(-); format: functional
How it was run: (§4)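 MIC80 of the transporter-overexpressing strain and the AD1-8u− control strain each measured after 48 h growth at 30 °C over 0.15−80 μM inhibitor, read by OD600. MIC80 is the concentration cutting growth by 80% versus the no-inhibitor control. Resistance index = overexpressing-strain MIC80 divided by control-strain MIC80.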

[8] = system: Candida albicans; experiment: Inhibition of Candida albicans CDR1 expressed in Saccharomyces cerevisiae AD assessed as potentiation of fluconazole-induced antifungal activity against Saccharomyces cerevisiae AD by checkerboard method; how it was run: as §1
[9] = system: Candida albicans; experiment: Inhibition of Candida albicans MDR1 transporter expressed in Saccharomyces cerevisiae AD cells assessed as nile red dye accumulation at 70 uM after 30 mins by flow cytometric analysis relative to control; format: cell-based; design: Activity: scale not given: the % may be the effect or the level left; how it was run: as §2
[10] = system: Candida albicans; experiment: Inhibition of Candida albicans CDR1 expressed in Saccharomyces cerevisiae AD assessed as ratio of MIC80 of compound in combinantion with fluconazole to MIC80 of compound alone for Saccharomyces cerevisiae AD by checkerboard method; how it was run: as §1
[11] = system: Saccharomyces cerevisiae; experiment: Potentiation of fluconazole-induced antifungal activity against Saccharomyces cerevisiae AD1-8u(-) assessed as ratio of MIC80 of compound in combinantion with fluconazole to MIC80 of compound alone by checkerboard method; format: functional; how it was run: as §1
[12] = system: Saccharomyces cerevisiae; experiment: Resistance index, ratio of MIC80 for Saccharomyces cerevisiae AD over-expressing Candida albicans MDR1 to MIC80 for Saccharomyces cerevisiae AD1-8u(-); format: functional; how it was run: as §4
[13] = system: Saccharomyces cerevisiae; experiment: Potentiation of fluconazole-induced antifungal activity against Saccharomyces cerevisiae AD1-8u(-) by checkerboard method; format: functional; how it was run: as §1
[14] = system: Saccharomyces cerevisiae; experiment: Antifungal activity against Saccharomyces cerevisiae AD1-8u(-) after 48 hrs; format: functional
How it was run: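 Growth inhibition of transporter-deleted control S. cerevisiae AD1-8u− over […]; 10^4 cells grown in YEPD for 48 h at 30 °C. OD600 was read and growth without inhibitor was set as 100%. MIC80 is the concentration cutting growth by 80%. Means ± SD from three independent experiments.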

[15] = system: Saccharomyces cerevisiae; experiment: Antifungal activity against Saccharomyces cerevisiae AD over-expressing Candida albicans CDR1 transporter after 48 hrs; format: functional; how it was run: as §3
[16] = system: Candida albicans; experiment: Inhibition of Candida albicans MDR1 expressed in Saccharomyces cerevisiae AD assessed as potentiation of fluconazole-induced antifungal activity against Saccharomyces cerevisiae AD by checkerboard method; how it was run: as §1

Row | Compound | Ratio [1] | Ratio [2] | Activity [3] [%] | Ratio [4] | MIC80 [5] [µM] | Ratio [6] | Ratio [7] | fractional inhibitory concentration index (FICI) [8] | Activity [9] [%] | Ratio [10] | Ratio [11] | Ratio [12] | fractional inhibitory concentration index (FICI) [13] | MIC80 [14] [µM] | MIC80 [15] [µM] | fractional inhibitory concentration index (FICI) [16]
1 | CC(=O)O[C@H]1[C@@H](OC(C)=O)C(C)(C)/C=C/[C@@](C)(O)C(=O)[C@@]2(O)C[C@@](C)(OC(C)=O)[C@H](OC(C)=O)[C@@H]2[C@H]2OC(=O)CC[C@@]2(OC(C)=O)[C@@H]1OC(=O)C(C)C | 0.5 | 1 | 85 | 0.5 | 691 (≈ 522 µg/mL) | 1 | 1.04 | 2 | 79 | 1 | 1 | 1.01 | 2 | 682 (≈ 515 µg/mL) | 711 (≈ 537 µg/mL) | 1
2 | C=C1[C@@H](OC(C)=O)[C@H]2[C@@H](OC(=O)c3ccccc3)[C@@H](C)C[C@]2(O)[C@H](O)[C@H](C)/C=C/C(C)(C)C(=O)[C@H](OC(=O)C(C)C)[C@H]1OC(C)=O | 1 | 1 |  | 1 | 679 (≈ 436 µg/mL) | 1 | 0.9 | 2 | 74 | 1 | 1 | 0.85 | 2 | 792 (≈ 509 µg/mL) | 710 (≈ 456 µg/mL) | 2
3 | C=C1[C@@H](OC(C)=O)[C@H]2[C@@H](OC(=O)COC(=O)c3ccccc3)[C@](C)(OC(C)=O)C[C@]2(O)C(=O)[C@@H](C)/C=C/C(C)(C)[C@H](OC(C)=O)[C@H](OC(C)=O)[C@H]1OC(=O)C(C)C | 1 | 0.2 | 92 | 1 | 411 (≈ 329 µg/mL) | 1 | 1.2 | 1.2 |  | 1 | 1 | 1.2 | 2 | 324 (≈ 259 µg/mL) | 416 (≈ 333 µg/mL) | 2
4 | C=C1[C@@H](OC(=O)C(C)CC)[C@H]2[C@@H](O)[C@](C)(OC(C)=O)C[C@]2(O)C(=O)[C@@H](C)/C=C/C(C)(C)[C@H](OC(C)=O)[C@H](OC(C)=O)[C@H]1OC(=O)c1ccccc1 (some centres not stated) | 1 | 1 | 64 | 1 | 629 (≈ 450 µg/mL) | 1 | 0.9 | 1.5 | 65 | 0.5 | 1 | 0.87 | 2 | 719 (≈ 514 µg/mL) | 681 (≈ 487 µg/mL) | 2
